# From ChEMBL document CHEMBL1140315, “Design and synthesis of the first generation of novel potent, selective, and in vivo active (benzothiazol-2-yl)acetonitrile inhibitors of the c-Jun N-terminal kinase” (J Med Chem, 2005)
# Experiments:
# [1] = molecular target: Mitogen-activated protein kinase 10 (Rattus norvegicus, UniProt P49187); assay: Inhibition of rat c-Jun N-terminal kinase 3
# Jurkat = assay: Ability to inhibit IL-2 production induced with phorbol-12, myristate-13 acetate and ionomycin in Jurkat T cell at the concentration of 10 uM; assay type: functional; conditions: Homo sapiens
# Outline: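 Jurkat human T cell leukemia cells in RPMI 1640 with 10% heat-inactivated FCS, plated at 2 × 10⁵ cells/well. Compounds added in 0.1% DMSO and preincubated 30 min at 37 °C. Cells then stimulated with PMA + ionomycin (0.1 and 1 µM final) for 24 h at 37 °C. IL-2 in the supernatant measured by sandwich ELISA against a recombinant human IL-2 standard.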
# [2] = molecular target: Inhibitor of nuclear factor kappa-B kinase subunit beta (Homo sapiens, UniProt O14920); assay: Inhibition of IKKB kinase
# [3] = molecular target: Proto-oncogene tyrosine-protein kinase Src (Homo sapiens, UniProt P12931); assay: Inhibition of c-SRC tyrosine kinase
# [4] = molecular target: MAP kinase-activated protein kinase 5 (Homo sapiens, UniProt Q8IW41); assay: Inhibition of protein kinase PRAK
# [5] = molecular target: Mitogen-activated protein kinase 8 (Homo sapiens, UniProt P45983); assay: Inhibition of c-Jun N-Terminal kinase 1
# [6] = Inhibition of PI3k-gamma
# [7] = molecular target: Ribosomal protein S6 kinase alpha-5 (Homo sapiens, UniProt O75582); assay: Inhibition of MSK-1 kinase; Range is 5-10
# [8] = molecular target: Ribosomal protein S6 kinase (P70S6K) (Homo sapiens, UniProt P23443+Q9UBS0); assay: Inhibition of p70S6K; assay type: protein-complex assay
# [9] = molecular target: Dual specificity mitogen-activated protein kinase kinase 4 (Homo sapiens, UniProt P45985); assay: Inhibition of Mitogen activated protein kinase kinase 4
# [10] = molecular target: Mitogen-activated protein kinase 14 (Homo sapiens, UniProt Q16539); assay: Inhibition of MAP kinase p38 alpha
# [11] = molecular target: Protein kinase C alpha type (Homo sapiens, UniProt P17252); assay: Inhibition of protein kinase C alpha
# [12] = molecular target: Dual specificity mitogen-activated protein kinase kinase 7 (Homo sapiens, UniProt O14733); assay: Inhibition of mitogen activated protein kinase kinase 7 beta
# [13] = molecular target: Mitogen-activated protein kinase 3 (Homo sapiens, UniProt P27361); assay: Inhibition of ERK1 kinase
# [14] = molecular target: RAF proto-oncogene serine/threonine-protein kinase (Homo sapiens, UniProt P04049); assay: Inhibition of RAF proto-oncogene serine/threonine protein kinase
# [15] = molecular target: Serine/threonine-protein kinase Sgk1 (Homo sapiens, UniProt O00141); assay: Inhibition of SGK; Range is 5-10
# [16] = molecular target: Cyclin-dependent kinase 2/cyclin A (Homo sapiens, UniProt P24941); assay: Inhibition of CDK2/cyclin A; assay type: protein-complex assay
# [17] = molecular target: MAP kinase-activated protein kinase 2 (Homo sapiens, UniProt P49137); assay: Inhibition of MAP kinase-activated protein kinase 2
# [18] = Oral bioavailability in rat; assay type: ADME, organism-based; conditions: in vivo, read-out: Bioavailabiility
# [19] = molecular target: RAC-alpha serine/threonine-protein kinase (Homo sapiens, UniProt P31749); assay: Inhibition of AKT kinase
# [20] = molecular target: Dual specificity mitogen-activated protein kinase kinase 1 (Homo sapiens, UniProt Q02750); assay: Inhibition of mitogen activated protein kinase kinase 1 (MEK1)
# [21] = molecular target: 3-phosphoinositide-dependent protein kinase 1 (Homo sapiens, UniProt O15530); assay: Inhibitory concentration against PDK 1
# [22] = molecular target: Mitogen-activated protein kinase 9 (Homo sapiens, UniProt P45984); assay: Inhibitory concentration against c-Jun N-Terminal kinase 2
# Mus musculus = assay: Dose administered orally to decrease TNF alpha plasma level in mice; assay type: functional; conditions: po
# Outline: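 Groups of six mice. LPS endotoxin (O111:B4, 0.3 mg/kg) given i.p. 15 min later. Plasma TNF-α measured by ELISA in heparinized blood collected by decapitation. Data given as mean ± SEM, analysed by one-way ANOVA with Dunnett's t-test.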
# [23] = molecular target: Serine/threonine-protein kinase Chk1 (Homo sapiens, UniProt O14757); assay: Inhibition of CHK1 kinase
# [24] = Inhibition of p56 lck tyrosine kinase
# [25] = molecular target: Rho-associated protein kinase 2 (Homo sapiens, UniProt O75116); assay: Inhibition of protein kinase ROCK2; Range is 5-10
# [26] = molecular target: Tyrosine-protein kinase Blk (Homo sapiens, UniProt P51451); assay: Inhibition of BLK; Range is 5-10
# [27] = molecular target: Dual specificity mitogen-activated protein kinase kinase 6 (Homo sapiens, UniProt P52564); assay: Inhibition of Mitogen activated protein kinase 6; Range is 5-10
# Sequence of Mitogen-activated protein kinase 10 (P49187 whole entry): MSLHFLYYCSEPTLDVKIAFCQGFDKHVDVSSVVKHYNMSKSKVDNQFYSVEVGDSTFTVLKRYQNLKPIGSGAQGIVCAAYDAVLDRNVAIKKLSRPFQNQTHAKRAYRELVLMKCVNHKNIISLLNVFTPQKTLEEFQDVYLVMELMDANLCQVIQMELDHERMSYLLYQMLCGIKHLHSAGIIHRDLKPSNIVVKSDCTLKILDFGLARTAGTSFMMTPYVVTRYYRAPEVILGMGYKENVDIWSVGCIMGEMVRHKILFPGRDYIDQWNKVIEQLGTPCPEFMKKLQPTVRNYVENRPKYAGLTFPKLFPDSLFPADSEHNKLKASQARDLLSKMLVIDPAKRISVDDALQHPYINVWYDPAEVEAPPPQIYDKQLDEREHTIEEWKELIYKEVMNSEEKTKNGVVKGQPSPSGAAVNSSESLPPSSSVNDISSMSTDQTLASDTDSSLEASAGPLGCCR
# Sequence of Ribosomal protein S6 kinase alpha-5 (O75582 whole entry): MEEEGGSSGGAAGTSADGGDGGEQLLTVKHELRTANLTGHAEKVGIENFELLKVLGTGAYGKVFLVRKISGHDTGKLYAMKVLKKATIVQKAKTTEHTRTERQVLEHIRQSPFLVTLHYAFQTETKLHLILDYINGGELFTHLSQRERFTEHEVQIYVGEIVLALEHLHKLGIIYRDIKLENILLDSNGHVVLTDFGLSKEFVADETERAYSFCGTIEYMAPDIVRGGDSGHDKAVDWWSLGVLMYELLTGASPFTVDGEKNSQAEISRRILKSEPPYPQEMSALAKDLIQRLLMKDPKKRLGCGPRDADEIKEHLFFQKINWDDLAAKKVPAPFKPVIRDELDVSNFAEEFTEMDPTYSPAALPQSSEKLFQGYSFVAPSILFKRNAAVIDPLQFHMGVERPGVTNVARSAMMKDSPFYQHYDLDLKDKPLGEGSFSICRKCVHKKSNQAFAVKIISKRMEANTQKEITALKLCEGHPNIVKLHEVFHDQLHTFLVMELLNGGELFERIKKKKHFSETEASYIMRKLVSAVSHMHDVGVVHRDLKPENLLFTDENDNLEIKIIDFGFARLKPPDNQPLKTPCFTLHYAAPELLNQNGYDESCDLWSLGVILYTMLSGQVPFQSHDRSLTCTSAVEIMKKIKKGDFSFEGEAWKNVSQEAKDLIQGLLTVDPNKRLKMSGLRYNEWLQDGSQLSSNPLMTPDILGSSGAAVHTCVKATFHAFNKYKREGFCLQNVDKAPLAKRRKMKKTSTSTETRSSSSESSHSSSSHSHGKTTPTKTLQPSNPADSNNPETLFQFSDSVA
# Sequence of Serine/threonine-protein kinase Sgk1 (O00141 whole entry): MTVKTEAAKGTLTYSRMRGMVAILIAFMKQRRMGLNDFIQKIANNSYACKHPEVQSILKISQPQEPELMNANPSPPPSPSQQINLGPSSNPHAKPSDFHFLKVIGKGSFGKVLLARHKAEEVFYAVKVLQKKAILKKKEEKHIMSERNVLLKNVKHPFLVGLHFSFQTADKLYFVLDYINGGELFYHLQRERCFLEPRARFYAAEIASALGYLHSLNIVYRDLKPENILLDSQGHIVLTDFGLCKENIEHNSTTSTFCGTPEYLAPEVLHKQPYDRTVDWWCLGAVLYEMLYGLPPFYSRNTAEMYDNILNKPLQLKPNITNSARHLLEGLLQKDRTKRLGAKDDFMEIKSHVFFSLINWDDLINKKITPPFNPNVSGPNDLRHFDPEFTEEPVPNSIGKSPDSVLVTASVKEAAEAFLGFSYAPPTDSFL
# Sequence of Mitogen-activated protein kinase 8 (P45983 whole entry): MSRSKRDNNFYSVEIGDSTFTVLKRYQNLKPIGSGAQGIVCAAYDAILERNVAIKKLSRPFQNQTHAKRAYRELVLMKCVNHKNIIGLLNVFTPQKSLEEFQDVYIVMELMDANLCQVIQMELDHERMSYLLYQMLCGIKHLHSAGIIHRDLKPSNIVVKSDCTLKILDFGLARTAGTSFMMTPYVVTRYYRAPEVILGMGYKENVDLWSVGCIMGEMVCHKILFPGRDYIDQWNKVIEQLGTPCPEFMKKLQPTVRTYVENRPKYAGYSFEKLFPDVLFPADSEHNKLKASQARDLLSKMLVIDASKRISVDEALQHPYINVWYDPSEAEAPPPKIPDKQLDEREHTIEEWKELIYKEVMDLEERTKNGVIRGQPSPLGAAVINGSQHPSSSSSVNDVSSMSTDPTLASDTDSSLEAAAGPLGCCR
# Sequence of RAF proto-oncogene serine/threonine-protein kinase (P04049 whole entry): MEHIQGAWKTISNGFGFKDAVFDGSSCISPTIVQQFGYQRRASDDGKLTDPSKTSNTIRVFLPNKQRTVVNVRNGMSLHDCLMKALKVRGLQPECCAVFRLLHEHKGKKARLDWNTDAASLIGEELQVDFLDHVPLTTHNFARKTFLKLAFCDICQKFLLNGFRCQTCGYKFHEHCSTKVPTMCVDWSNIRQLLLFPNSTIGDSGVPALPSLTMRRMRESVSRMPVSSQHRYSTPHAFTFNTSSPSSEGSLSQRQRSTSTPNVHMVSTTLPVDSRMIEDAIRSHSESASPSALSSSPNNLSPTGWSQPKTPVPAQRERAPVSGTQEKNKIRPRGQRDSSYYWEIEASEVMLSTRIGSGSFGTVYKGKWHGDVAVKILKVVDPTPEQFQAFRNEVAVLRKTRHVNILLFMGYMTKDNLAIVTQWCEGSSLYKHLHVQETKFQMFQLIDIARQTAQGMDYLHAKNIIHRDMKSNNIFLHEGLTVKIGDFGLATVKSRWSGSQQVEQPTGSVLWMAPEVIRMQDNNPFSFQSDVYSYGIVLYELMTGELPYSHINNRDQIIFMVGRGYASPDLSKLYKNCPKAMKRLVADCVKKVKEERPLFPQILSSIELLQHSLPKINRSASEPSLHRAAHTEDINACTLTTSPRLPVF
# Sequence of Inhibitor of nuclear factor kappa-B kinase subunit beta (O14920 whole entry): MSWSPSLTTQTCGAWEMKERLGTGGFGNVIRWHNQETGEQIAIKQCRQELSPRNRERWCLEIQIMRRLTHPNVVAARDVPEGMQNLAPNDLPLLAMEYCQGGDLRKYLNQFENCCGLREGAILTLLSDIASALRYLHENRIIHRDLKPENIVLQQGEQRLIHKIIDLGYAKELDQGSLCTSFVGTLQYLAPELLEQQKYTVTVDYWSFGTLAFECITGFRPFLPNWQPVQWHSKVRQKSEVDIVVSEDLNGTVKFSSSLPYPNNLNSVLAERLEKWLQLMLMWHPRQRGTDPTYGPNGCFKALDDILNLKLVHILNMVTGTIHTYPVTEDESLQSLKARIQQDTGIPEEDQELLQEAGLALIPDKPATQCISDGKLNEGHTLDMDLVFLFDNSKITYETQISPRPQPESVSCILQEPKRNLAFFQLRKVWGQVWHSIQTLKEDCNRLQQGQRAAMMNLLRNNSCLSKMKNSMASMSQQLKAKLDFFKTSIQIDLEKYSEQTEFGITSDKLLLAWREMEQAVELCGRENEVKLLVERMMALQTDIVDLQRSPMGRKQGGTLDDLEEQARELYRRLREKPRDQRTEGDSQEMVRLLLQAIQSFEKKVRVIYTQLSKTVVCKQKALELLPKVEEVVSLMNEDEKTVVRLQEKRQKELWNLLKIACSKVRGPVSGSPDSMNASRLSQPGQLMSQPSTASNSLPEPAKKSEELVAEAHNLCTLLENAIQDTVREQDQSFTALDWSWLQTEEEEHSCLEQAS
# Sequence of MAP kinase-activated protein kinase 2 (P49137 whole entry): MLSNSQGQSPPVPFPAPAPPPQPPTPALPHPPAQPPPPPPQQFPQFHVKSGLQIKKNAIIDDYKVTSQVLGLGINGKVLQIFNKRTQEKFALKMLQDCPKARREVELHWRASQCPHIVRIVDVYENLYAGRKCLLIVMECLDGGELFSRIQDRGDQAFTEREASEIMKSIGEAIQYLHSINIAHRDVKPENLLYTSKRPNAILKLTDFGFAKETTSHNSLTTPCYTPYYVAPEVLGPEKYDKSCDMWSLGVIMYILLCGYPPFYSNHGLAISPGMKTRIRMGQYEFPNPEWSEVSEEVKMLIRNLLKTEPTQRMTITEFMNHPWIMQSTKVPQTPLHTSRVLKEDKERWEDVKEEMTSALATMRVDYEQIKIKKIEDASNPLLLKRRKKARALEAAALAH
# Sequence of MAP kinase-activated protein kinase 5 (Q8IW41 whole entry): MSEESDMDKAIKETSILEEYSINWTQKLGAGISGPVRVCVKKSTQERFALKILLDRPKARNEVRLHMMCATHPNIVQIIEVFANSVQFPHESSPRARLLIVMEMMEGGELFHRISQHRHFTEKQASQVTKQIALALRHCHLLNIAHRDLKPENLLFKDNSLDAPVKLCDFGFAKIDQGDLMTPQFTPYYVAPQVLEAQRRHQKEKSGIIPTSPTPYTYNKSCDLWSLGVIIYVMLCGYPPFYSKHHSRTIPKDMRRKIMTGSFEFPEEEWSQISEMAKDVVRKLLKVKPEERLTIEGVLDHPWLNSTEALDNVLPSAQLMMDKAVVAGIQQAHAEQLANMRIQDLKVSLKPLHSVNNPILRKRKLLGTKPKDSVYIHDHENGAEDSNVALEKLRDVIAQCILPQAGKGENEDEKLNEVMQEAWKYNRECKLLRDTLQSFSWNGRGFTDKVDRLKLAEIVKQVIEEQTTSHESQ
# Sequence of RAC-alpha serine/threonine-protein kinase (P31749 whole entry): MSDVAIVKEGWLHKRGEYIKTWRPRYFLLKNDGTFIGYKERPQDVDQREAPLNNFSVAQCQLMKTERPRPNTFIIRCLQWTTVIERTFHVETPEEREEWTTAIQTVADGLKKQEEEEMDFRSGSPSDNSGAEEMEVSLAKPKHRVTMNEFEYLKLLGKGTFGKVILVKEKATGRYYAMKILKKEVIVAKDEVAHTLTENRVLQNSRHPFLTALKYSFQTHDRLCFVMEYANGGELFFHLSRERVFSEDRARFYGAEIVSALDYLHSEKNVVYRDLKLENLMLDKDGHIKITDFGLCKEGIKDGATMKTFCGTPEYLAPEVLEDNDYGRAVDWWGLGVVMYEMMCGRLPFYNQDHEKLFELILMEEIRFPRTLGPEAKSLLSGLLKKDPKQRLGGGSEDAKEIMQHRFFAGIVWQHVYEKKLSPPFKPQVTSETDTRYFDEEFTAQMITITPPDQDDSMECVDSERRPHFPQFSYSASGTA
smiles,measurement,setting,value
CCCN(CCC)c1nccc(/C(C#N)=C2\Nc3ccccc3S2)n1,IC50,[1],> 5 µM
N#CC(=C1Nc2ccccc2N1)c1nc(Cl)ncc1Br,IC50,[1],> 5 µM
N#C/C(=C1/Nc2ccccc2S1)c1ccnc(NCCCN2CCOCC2)n1,IC50,[1],0.407 µM
N#C/C(=C1/Nc2ccccc2S1)c1ccnc(NCCc2ccccc2F)n1,inhibition at 10 µM,Jurkat,90%
same,IC50,[1],0.273 µM
N#C/C(=C1/Nc2ccccc2S1)c1ccnc(NCc2ccccc2)n1,IC50,[1],6.5 µM
N#C/C(=C1/Nc2ccccc2S1)c1ccnc(NCc2nn[nH]n2)n1,IC50,[1],> 5 µM
N#C/C(=C1/Nc2ccccc2S1)c1ccnc(NCCc2ccccc2)n1,IC50,[1],> 5 µM
COCCNc1nccc(/C(C#N)=C2\Nc3ccccc3S2)n1,IC50,[1],0.82 µM
N#C/C(=C1/Nc2ccccc2S1)c1ccnc(NCCc2ccc(Cl)c(Cl)c2)n1,IC50,[1],> 5 µM
N#C/C(=C1/Nc2ccccc2S1)c1ccnc(NCCc2ccc(S(N)(=O)=O)cc2)n1,IC50,[1],0.041 µM
N#C/C(=C1/Nc2ccccc2S1)c1ccnc(NCCc2ccc([N+](=O)[O-])cc2)n1,IC50,[1],0.6 µM
COC1CCN(c2nccc(/C(C#N)=C3\Nc4ccccc4S3)n2)CC1,IC50,[1],7.2 µM
N#C/C(=C1/Nc2ccccc2S1)c1ccnc(NCCc2cccc(F)c2)n1,IC50,[1],1.81 µM
N#C/C(=C1/Nc2ccccc2S1)c1ccnc(NCCCn2ccnc2)n1,inhibition at 10 µM,Jurkat,31%
same,IC50,[1],0.147 µM
CCCNc1nccc(/C(C#N)=C2\Nc3ccccc3S2)n1,IC50,[1],> 5 µM
N#C/C(=C1/Nc2cc(C(F)(F)F)ccc2S1)c1ccnc(Cl)n1,IC50,[1],0.993 µM
N#C/C(=C1/Nc2ccccc2S1)c1ccnc(NCCCn2cccn2)n1,IC50,[1],0.583 µM
CN(C)CCCNc1nccc(/C(C#N)=C2\Nc3ccccc3S2)n1,IC50,[1],1.64 µM
N#C/C(=C1/Nc2ccccc2S1)c1ccnc(NCCN2CCCCC2)n1,IC50,[1],3.74 µM
COc1ccc(CCNc2nccc(/C(C#N)=C3\Nc4ccccc4S3)n2)cc1,IC50,[1],3.08 µM
N#C/C(=C1/Nc2ccccc2S1)c1ccnc(NCCc2ccc(Br)cc2)n1,IC50,[1],> 5 µM
N#C/C(=C1/Nc2ccccc2S1)c1cc(Br)nc(Cl)n1,IC50,[1],0.35 µM
Cc1ccc(CCNc2nccc(/C(C#N)=C3\Nc4ccccc4S3)n2)cc1,IC50,[1],> 5 µM
CN(C)c1nccc(/C(C#N)=C2\Nc3ccccc3S2)n1,IC50,[1],9.4 µM
N#C/C(=C1/Nc2ccccc2S1)c1ccnc(NCc2cccnc2)n1,inhibition at 10 µM,Jurkat,95%
same,IC50,[1],0.337 µM
CCCN(CCCNc1nccc(/C(C#N)=C2\Nc3ccccc3S2)n1)C(=O)CC,IC50,[1],1.34 µM
N#C/C(=C1/Nc2ccccc2S1)c1ccnc(NCCc2cccnc2)n1.O=C(O)C(F)(F)F.O=C(O)C(F)(F)F,IC50,[2],> 10 µM
same,IC50,[3],1.1 µM
same,IC50,[4],> 10 µM
same,IC50,[5],0.15 µM
same,IC50,[6],> 10 µM
same,IC50,[7],10 µM
same,inhibition at 10 µM,Jurkat,90%
same,IC50,[8],> 10 µM
same,IC50,[9],> 10 µM
same,IC50,[10],4.8 µM
same,IC50,[11],> 10 µM
same,IC50,[12],> 10 µM
same,IC50,[13],> 10 µM
same,IC50,[14],1.2 µM
same,IC50,[15],10 µM
same,IC50,[16],1.4 µM
same,IC50,[17],> 10 µM
same,bioavailability,[18],38%
same,IC50,[19],> 10 µM
same,IC50,[20],> 10 µM
same,IC50,[21],> 10 µM
same,IC50,[22],0.22 µM
same,ED50,Mus musculus,3 mg/kg
same,IC50,[23],> 10 µM
same,IC50,[24],> 10 µM
same,IC50,[25],10 µM
same,IC50,[26],10 µM
same,IC50,[27],10 µM
N#C/C(=C1/Nc2ccccc2S1)c1ccnc(NN)n1,IC50,[1],0.5 µM
N#C/C(=C1/Nc2ccccc2S1)c1ccnc(NCCc2ccc(N)cc2)n1,inhibition at 10 µM,Jurkat,80%
same,IC50,[1],0.08 µM
N#C/C(=C1/Nc2ccccc2S1)c1ccnc(NCCn2cncn2)n1,IC50,[1],0.397 µM
N#C/C(=C1/Nc2ccccc2S1)c1ccncn1,IC50,[1],> 5 µM
N#C/C(=C1/Nc2ccccc2S1)c1ccnc(NCCCN)n1,IC50,[1],0.707 µM
N#C/C(=C1/Nc2ccccc2S1)c1ccnc(NCCCO)n1,IC50,[1],0.66 µM
CCO/C(O)=C(\c1ccnc(Cl)n1)c1nc2ccccc2s1,IC50,[1],> 5 µM
Cn1cncc1CCNc1nccc(/C(C#N)=C2\Nc3ccccc3S2)n1,inhibition at 10 µM,Jurkat,100%
N#C/C(=C1/Nc2ccccc2S1)c1ccnc(NCCc2c[nH]cn2)n1,inhibition at 10 µM,Jurkat,80%
same,IC50,[1],0.08 µM
N#C/C(=C1/Nc2ccccc2S1)c1ccnc(NCc2ccncc2)n1,IC50,[1],0.34 µM
Cc1cc(/C(C#N)=C2\Nc3ccccc3S2)nc(Cl)n1,IC50,[1],> 5 µM
N#C/C(=C1/Nc2ccccc2S1)c1ccnc(NCCO)n1,IC50,[1],0.51 µM
N#C/C(=C1/Nc2ccccc2S1)c1ccnc(NCCc2cccc(Cl)c2)n1,IC50,[1],> 5 µM
N#C/C(=C1/Nc2ccccc2S1)c1cccc(Cl)n1,IC50,[1],> 5 µM
Cn1cnc(CCNc2nccc(/C(C#N)=C3\Nc4ccccc4S3)n2)c1,IC50,[1],0.065 µM
N#C/C(=C1/Nc2ccccc2S1)c1ccnc(N2CCOCC2)n1,IC50,[1],2.9 µM
CN1CCN(c2nccc(/C(C#N)=C3\Nc4ccccc4S3)n2)CC1,IC50,[1],6.8 µM
N#C/C(=C1/Nc2ccccc2S1)c1ccnc(NCCc2ccc(F)cc2)n1,inhibition at 10 µM,Jurkat,0%
same,IC50,[1],> 5 µM
N#C/C(=C1/Nc2ccccc2S1)c1ccnc(N)n1,IC50,[1],7.5 µM
N#C/C(=C1/Nc2ccccc2S1)c1ccnc(NCCn2ccc3ccccc32)n1,IC50,[1],0.458 µM
CNCCCN(C)c1nccc(/C(C#N)=C2\Nc3ccccc3S2)n1,IC50,[1],1.32 µM
N#C/C(=C1/Nc2ccccc2S1)c1ccnc(N2CCNCC2)n1,IC50,[1],6.6 µM
N#C/C(=C1/Nc2ccccc2S1)c1ccnc(NCc2ccccn2)n1,IC50,[1],0.65 µM
CN(C)CCNc1nccc(/C(C#N)=C2\Nc3ccccc3S2)n1,IC50,[1],1.3 µM
CNc1nccc(/C(C#N)=C2\Nc3ccccc3S2)n1,IC50,[1],0.95 µM
N#C/C(=C1/Nc2ccccc2S1)c1ccnc(NCCc2ccccn2)n1,inhibition at 10 µM,Jurkat,60%
same,IC50,[1],0.25 µM
N#C/C(=C1/Nc2ccccc2S1)c1ccnc(Cl)n1,inhibition at 10 µM,Jurkat,90%
same,IC50,[1],0.25 µM
N#C/C(=C1/Nc2ccccc2S1)c1ccnc(NCCc2ccc(O)cc2)n1,IC50,[1],3.5 µM
CN1/C(=C(/C#N)c2ccnc(Cl)n2)Sc2ccccc21,IC50,[1],> 5 µM
N#C/C(=C1/Nc2ccccc2S1)c1ccnc(NCCN)n1,IC50,[1],1.49 µM
N#C/C(=C1/Nc2ccccc2S1)c1ccnc(NCCN2CCOCC2)n1,IC50,[1],0.76 µM
CN1CCN(CCCNc2nccc(/C(C#N)=C3\Nc4ccccc4S3)n2)CC1,inhibition at 10 µM,Jurkat,83%
